Assay results as given in PubChem BioAssay.
Calls of active or inactive are those of the source.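 Rule for the calls, unless noted: active = calcium signal cut by more than 3 SD below the full-agonist control yet still positive, in both repeats and the earlier primary screen; inactive = the rest.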

target: Short transient receptor potential channel 4 (Mus musculus) (UniProt Q9QUQ5); assay: inhibitors of mouse TRPC4 channel, confirmation, cell-based, Fluo4, HEK293 TRPC4beta/mu-opioid (AID 2636); details: DAMGO, Fluo4 calcium flux, at 10 µM; stronger effect = higher value
Procedure, shortened: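 Test system: HEK293 stable line with TRPC4beta plus mu-opioid receptor; Probe or stimulus: DAMGO, mu-opioid agonist, submaximal dose then maximally activating dose; Timing: dye 45 min at room temperature, compound 110 s, submaximal DAMGO 110 s; Technique: kinetic fluorescence of Fluo4 calcium-sensitive dye, calcium influx; Replication: duplicates per compound.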

Sequence of Short transient receptor potential channel 4 (Mus musculus) (Q9QUQ5 whole entry, looked up): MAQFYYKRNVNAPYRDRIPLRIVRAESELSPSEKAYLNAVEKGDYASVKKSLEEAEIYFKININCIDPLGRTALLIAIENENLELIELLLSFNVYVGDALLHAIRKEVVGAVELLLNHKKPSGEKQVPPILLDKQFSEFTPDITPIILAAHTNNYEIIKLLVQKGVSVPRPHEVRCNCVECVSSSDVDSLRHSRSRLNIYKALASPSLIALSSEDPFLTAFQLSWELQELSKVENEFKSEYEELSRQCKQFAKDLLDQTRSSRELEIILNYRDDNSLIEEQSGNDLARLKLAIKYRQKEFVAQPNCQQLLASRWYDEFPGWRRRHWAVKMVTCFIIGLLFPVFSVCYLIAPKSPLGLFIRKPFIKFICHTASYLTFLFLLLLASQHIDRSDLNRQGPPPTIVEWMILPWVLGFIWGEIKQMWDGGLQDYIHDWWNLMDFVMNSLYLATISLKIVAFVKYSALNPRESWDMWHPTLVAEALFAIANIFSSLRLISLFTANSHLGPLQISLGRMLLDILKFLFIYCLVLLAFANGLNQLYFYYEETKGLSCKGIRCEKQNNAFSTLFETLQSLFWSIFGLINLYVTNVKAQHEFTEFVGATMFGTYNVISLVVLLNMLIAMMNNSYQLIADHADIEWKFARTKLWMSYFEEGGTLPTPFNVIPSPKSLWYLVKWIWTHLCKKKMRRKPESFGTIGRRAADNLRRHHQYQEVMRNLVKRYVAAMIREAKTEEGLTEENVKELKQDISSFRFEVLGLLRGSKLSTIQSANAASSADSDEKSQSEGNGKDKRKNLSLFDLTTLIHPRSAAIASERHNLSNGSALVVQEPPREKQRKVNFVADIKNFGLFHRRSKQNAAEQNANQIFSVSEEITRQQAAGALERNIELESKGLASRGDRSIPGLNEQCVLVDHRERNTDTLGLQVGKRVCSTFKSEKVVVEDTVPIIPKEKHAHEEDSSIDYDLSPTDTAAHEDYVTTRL

inhibition, active:
COc1cc(C(F)(F)F)nc2c(Br)c(C(C)(C)C)nn12 92%
COc1ccccc1N(C(=O)c1snc(C(N)=O)c1N)C(C(=O)NC1CCCC1)c1ccc2ncccc2c1 (stereo not given) 41%
CCc1c(C(=O)N2CCCN(C)CC2)csc1C 63%
O=c1c2ccccc2nc(SCc2ccc([N+](=O)[O-])cc2)n1CCCO 90%
CN1/C(=C\C(=O)C[n+]2ccc3ccccc3c2)C(C)(C)c2ccccc21 96%
CN(C)CCCN(C(=O)c1ccc(S(=O)(=O)N2CCCC2)cc1)c1nc2c(F)cc(F)cc2s1 68%
O=[N+]([O-])c1cccc(N(CC(O)CN2CCCC2)S(=O)(=O)c2ccccc2)c1 (stereo not given) 101%
Cc1cc(Nc2cccc(O)c2)c2ccccc2n1 86%
COc1ccc(CN2CCN(Cc3ccc(C(F)(F)F)cc3)CC2)c(OC)c1 95%
O=[N+]([O-])c1ccc(O)c(C2=NNC(c3ccccc3F)C2)c1 (stereo not given) 55%
Cn1c(-c2ccccc2)cnc1NCc1ccc(F)cc1 81%
COc1nc(N=C(N)N)nc2ccc(C)cc12 96%
CN(CC(=O)NC1CCCc2ccccc21)C1CCCCC1 (stereo not given) 80%
COc1cc(OC)c(C2N(C)c3ccccc3N2C)cc1OC 77%
O=[N+]([O-])c1cccc(-c2nnc(C3CC3)o2)c1 68%
O=C(NCCN1CCOCC1)c1cc2sccc2n1Cc1ccc(F)cc1 74%
CN(C)CCCNc1c2ccccc2nc2ccccc12 94%
COc1ccccc1Nc1nc(NCC2CCCO2)c2ccccc2n1 (stereo not given) 91%
CC12CCC(C/C1=N/OC(=O)c1cccc([N+](=O)[O-])c1)C2(C)C (stereo not given) 82%
CCN(CC)CCN(C(=O)c1ccccc1OC)c1nc2ccc(F)cc2s1 84%
CCOc1ccccc1N(C(=O)c1snc(C(N)=O)c1N)C(C(=O)NCc1ccccc1)c1ccc(O)cc1 (stereo not given) 79%
Cc1cc([N+](=O)[O-])ccc1NCc1ccccc1 97%
Cn1c(-c2ccc(F)cc2)cnc1NCc1ccc(F)cc1F 88%
Nc1cc(N2CCCCC2)c([N+](=O)[O-])cc1Cl 88%
CN(C)C(CNC(=O)c1cccc(C(F)(F)F)c1)c1ccco1 (stereo not given) 67%
COc1ccc(CN2CCN(C(=O)c3ccc(F)cc3)CC2)c(OC)c1 93%
COCCn1c(SCc2ccccc2F)nc2ccccc2c1=O 88%
CCCCn1c(NCc2ccc(N(C)C)cc2)nc2ccccc21 93%
COc1ccc([N+](=O)[O-])cc1NCc1ccco1 69%
Cc1cc(C)c2nc(C)cc(N/N=C/c3ccc(O)cc3)c2c1 91%
Cc1nn(C(=O)CNS(=O)(=O)c2ccccc2)c(C)c1Sc1ccc(Cl)cc1 89%
Cc1n[nH]c(C)c1CCCCOc1ccccc1F 98%
COC(=O)C1=C(C)N(Cc2ccccc2)C(=S)N[C@H]1c1ccccc1 73%
CC1(c2ccccc2)CC(C)(C)N(C(=O)C2CCCO2)c2ccccc21 (stereo not given) 90%
CC(OC(=O)CNC(=O)c1ccccc1F)C(=O)Nc1nc(-c2ccccc2)cs1 (stereo not given) 78%
CC(OCC(O)CN(C)CCOc1ccccc1)c1ccc(Cl)cc1 (stereo not given) 94%
Cc1cc(-c2sccc2C)nc(-n2cccc2)n1 91%

outcome, inactive:
O=C(CSc1nnc(-c2ccc(Cl)cc2Cl)n1C1CCCCC1)N1CCCC1
Cc1ccc(Nc2cc(C)nc3c(C)cccc23)cc1
COc1ccccc1C(=O)Nc1ccc2c(c1)CCCN2C(=O)c1cccs1

target: Short transient receptor potential channel 4 (Mus musculus) (UniProt Q9QUQ5); assay: inhibitors of mouse TRPC4 channel, confirmation, cell-based, second round, Fluo4, HEK293 TRPC4beta/mu-opioid, 1 µM (AID 2637;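 active = calcium signal ratio cut to more than 3 SD under the fully stimulated control mean yet still positive, in both repeats and the primary screen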;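 for inhibition: percent of integrated ratio relative to wells lacking test compound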); details: Fluo4 calcium flux, DAMGO, at 1 µM; stronger effect = higher value
Procedure, shortened: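 Also added: sequential submaximal then maximal DAMGO stimulation; system: TRPC4beta/mu-opioid receptor HEK293 cells; compound: one dose, 1 µM final; signal: kinetic Fluo4 Ca2+ fluorescence reading; benchmarks: ECmax and compound-free wells; repeats: two replicates; times: Fluo4 loading 45 min at room temperature, compound 110 s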

inhibition, active:
COc1cc(C(F)(F)F)nc2c(Br)c(C(C)(C)C)nn12 65%
CCc1c(C(=O)N2CCCN(C)CC2)csc1C 44%
O=c1c2ccccc2nc(SCc2ccc([N+](=O)[O-])cc2)n1CCCO 68%
COc1ccc(CN2CCN(Cc3ccc(C(F)(F)F)cc3)CC2)c(OC)c1 41%
Cn1c(-c2ccccc2)cnc1NCc1ccc(F)cc1 53%
O=C(CSc1nnc(-c2ccc(Cl)cc2Cl)n1C1CCCCC1)N1CCCC1 48%
Cc1ccc(Nc2cc(C)nc3c(C)cccc23)cc1 54%
O=[N+]([O-])c1cccc(-c2nnc(C3CC3)o2)c1 38%
O=C(NCCN1CCOCC1)c1cc2sccc2n1Cc1ccc(F)cc1 49%
CN(C)CCCNc1c2ccccc2nc2ccccc12 62%
COc1ccccc1Nc1nc(NCC2CCCO2)c2ccccc2n1 (stereo not given) 50%
CC12CCC(C/C1=N/OC(=O)c1cccc([N+](=O)[O-])c1)C2(C)C (stereo not given) 40%
Cc1cc([N+](=O)[O-])ccc1NCc1ccccc1 44%
Cn1c(-c2ccc(F)cc2)cnc1NCc1ccc(F)cc1F 46%
Nc1cc(N2CCCCC2)c([N+](=O)[O-])cc1Cl 42%
CN(C)C(CNC(=O)c1cccc(C(F)(F)F)c1)c1ccco1 (stereo not given) 69%
COc1ccc(CN2CCN(C(=O)c3ccc(F)cc3)CC2)c(OC)c1 57%
CCCCn1c(NCc2ccc(N(C)C)cc2)nc2ccccc21 50%
Cc1nn(C(=O)CNS(=O)(=O)c2ccccc2)c(C)c1Sc1ccc(Cl)cc1 62%
Cc1n[nH]c(C)c1CCCCOc1ccccc1F 65%
CC(OCC(O)CN(C)CCOc1ccccc1)c1ccc(Cl)cc1 (stereo not given) 44%

outcome, inactive:
COc1ccccc1N(C(=O)c1snc(C(N)=O)c1N)C(C(=O)NC1CCCC1)c1ccc2ncccc2c1 (stereo not given)
CN1/C(=C\C(=O)C[n+]2ccc3ccccc3c2)C(C)(C)c2ccccc21
CN(C)CCCN(C(=O)c1ccc(S(=O)(=O)N2CCCC2)cc1)c1nc2c(F)cc(F)cc2s1
O=[N+]([O-])c1cccc(N(CC(O)CN2CCCC2)S(=O)(=O)c2ccccc2)c1 (stereo not given)
Cc1cc(Nc2cccc(O)c2)c2ccccc2n1
O=[N+]([O-])c1ccc(O)c(C2=NNC(c3ccccc3F)C2)c1 (stereo not given)
COc1nc(N=C(N)N)nc2ccc(C)cc12
CN(CC(=O)NC1CCCc2ccccc21)C1CCCCC1 (stereo not given)
COc1cc(OC)c(C2N(C)c3ccccc3N2C)cc1OC
CCN(CC)CCN(C(=O)c1ccccc1OC)c1nc2ccc(F)cc2s1
CCOc1ccccc1N(C(=O)c1snc(C(N)=O)c1N)C(C(=O)NCc1ccccc1)c1ccc(O)cc1 (stereo not given)
COCCn1c(SCc2ccccc2F)nc2ccccc2c1=O
COc1ccccc1C(=O)Nc1ccc2c(c1)CCCN2C(=O)c1cccs1
COc1ccc([N+](=O)[O-])cc1NCc1ccco1
Cc1cc(C)c2nc(C)cc(N/N=C/c3ccc(O)cc3)c2c1
COC(=O)C1=C(C)N(Cc2ccccc2)C(=S)N[C@H]1c1ccccc1
CC1(c2ccccc2)CC(C)(C)N(C(=O)C2CCCO2)c2ccccc21 (stereo not given)
CC(OC(=O)CNC(=O)c1ccccc1F)C(=O)Nc1nc(-c2ccccc2)cs1 (stereo not given)
Cc1cc(-c2sccc2C)nc(-n2cccc2)n1
